The results in this text go back to ChEMBL document CHEMBL4038302, “Fibroblast Activation Protein α Activated Tripeptide Bufadienolide Antitumor Prodrug with Reduced Cardiotoxicity” (J Med Chem, 2017).

The test system of data set [1] is MDA-MB-231. Kind of data set: Antiproliferative activity against human MDA-MB-231 cells transfected with human FAP-alpha incubated for 48 hrs by MTT assay. The format is functional, cell-based. The following applies: MDA-MB-231, 48 h. A digest of the protocol:
(§1)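 Cells grown in DMEM with 10% FBS and 1% penicillin-streptomycin at 37 °C, 5% CO2; 10% heat-inactivated FBS used during cytotoxicity testing to exclude serum FAP activity. Viability read by MTT; IC50 as mean ± SEM of at least three independent experiments. Transfected lines were made from MDA-MB-231 with human FAPα plasmid or empty pCMV6-Entry vector and checked by Western blot at 48 h.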
In general terms: Formazan colour is commonly taken as a measure of viable cells.

For the next data set, the target named is T1, Prolyl endopeptidase FAP (Homo sapiens, UniProt Q12884).
T1 sequence (Q12884 whole entry): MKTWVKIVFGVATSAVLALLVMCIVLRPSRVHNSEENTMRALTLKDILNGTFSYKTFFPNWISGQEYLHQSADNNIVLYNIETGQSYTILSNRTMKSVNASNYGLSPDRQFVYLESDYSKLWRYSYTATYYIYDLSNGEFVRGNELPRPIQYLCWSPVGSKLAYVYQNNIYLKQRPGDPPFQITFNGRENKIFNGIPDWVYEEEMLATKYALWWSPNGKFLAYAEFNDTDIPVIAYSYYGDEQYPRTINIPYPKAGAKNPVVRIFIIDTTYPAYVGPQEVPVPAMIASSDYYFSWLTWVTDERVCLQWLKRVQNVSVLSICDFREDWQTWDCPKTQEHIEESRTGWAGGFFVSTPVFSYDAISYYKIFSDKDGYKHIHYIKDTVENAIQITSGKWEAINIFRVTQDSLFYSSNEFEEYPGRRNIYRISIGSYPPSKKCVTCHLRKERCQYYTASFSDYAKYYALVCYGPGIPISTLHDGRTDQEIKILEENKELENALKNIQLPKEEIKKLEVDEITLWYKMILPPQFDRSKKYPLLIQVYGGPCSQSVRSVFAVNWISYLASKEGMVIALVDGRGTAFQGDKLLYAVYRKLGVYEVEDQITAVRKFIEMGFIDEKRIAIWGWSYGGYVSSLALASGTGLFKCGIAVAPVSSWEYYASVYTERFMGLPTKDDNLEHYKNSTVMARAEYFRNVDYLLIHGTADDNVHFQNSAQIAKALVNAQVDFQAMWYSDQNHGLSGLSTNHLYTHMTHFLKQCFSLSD
Kind of data set: Prodrug activation assessed as recombinant human FAP-alpha mediated (S)-((3S,5R,8R,9S,10S,11S,13R,14S,17R)-11,14-dihydroxy-10,13-dimethyl-12-oxo-17-(2-oxo-2H-pyran-5-yl)hexadecahydro-1H-cyclopenta[a]phenanthren-3-yl) 2-amino-3-(1H-indol-3-yl)propanoate formation by measuring intrinsic clearance at 40 umol/L […] by UPLC-MS/MS analysis. The following applies: 40 µM.

The test system of data set [2] is Mus musculus. Kind of data set: Cardiotoxicity in BALB/C nude mouse xenografted with human MDA-MB-231 cells assessed as change in interventricular septal diastole dimension at 12 umol/kg, iv administered starting on day 5 measured after day 22 by echocardiography. The following applies: in vivo. The format is toxicity, organism-based. A digest of the protocol:
(§2)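 Same MDA-MB-231 xenograft mice, given daily iv doses in 5% HS15 from day 5. After 22 days of dosing, transthoracic echocardiography with a 21 MHz transducer under 1.5% isoflurane, supine. M-mode images taken from the parasternal short-axis view at the papillary muscle; IVSd, IVSs, LVIDd and LVIDs derived, n = 6.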
On the technique in general: A xenograft is tissue or cells of one species grown in another, often human tumour cells in immunodeficient mice.

The test system of data set [3] is Mus musculus. Nature of the data set: Toxicity in BALB/C nude mouse xenografted with human MDA-MB-231 cells assessed as abnormal behavioral at 12 umol/kg, iv administered starting on day 5 measured after day 22. It counts as organism-based. Particulars: in vivo.
Data set [4] can be described thus: Safety index, ratio of test compound LD50 to arenobufagin LD50 for Kunming mouse. The format is ADME. Particulars: in vivo. An outline of the steps: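 LD50 from single-dose iv acute toxicity in Kunming mice (five dose levels per compound, n = 10 per group, 14-day observation), calculated by Bliss method; ratio taken against arenobufagin LD50.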
Data set [5] relates to MDA-MB-231. Nature of the data set: Antiproliferative activity against human MDA-MB-231 cells transfected with pCMV6 incubated for 48 hrs by MTT assay. The format is functional, cell-based. Particulars: MDA-MB-231, 48 h. An outline of the steps:
as §1

Data set [6] in a line: In vivo prodrug activation in tumor of BALB/C nude mouse xenografted with human MDA-MB-231 cells assessed as FAP-alpha mediated (S)-((3S,5R,8R,9S,10S,11S,13R,14S,17R)-11,14-dihydroxy-10,13-dimethyl-12-oxo-17-(2-oxo-2H-pyran-5-yl)hexadecahydro-1H-cyclopenta[a]phenanthren-3-yl) 2-amino-3-(1H-indol-3-yl)propanoate formation at 40 umol/L by LC-MS/MS analysis. Further details: species or system Neoplasm. A digest of the protocol:
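Tumour and heart tissue weighed and homogenized on ice in PBS, pH 7.4, then incubated with prodrug at 40 μmol/L. Bufalin at 2 μmol/L added as internal standard; reaction stopped with acetonitrile and spun at 18 000g for 30 min. Active form quantified by LC-MS/MS against a standard curve of 0.625–40 μmol/L; mean ± SEM of three samples.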

Data set [7] concerns Mus musculus. Nature of the data set: Toxicity in BALB/C nude mouse xenografted with human MDA-MB-231 cells assessed as histopathologic change in femur at 12 umol/kg, iv administered starting on day 5 measured after day 22 by hematoxylin-eosin staining-based assay. The format is organism-based. Particulars: in vivo. A digest of the protocol: (§3)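 Tissues from dosed xenograft mice fixed for 24 h and paraffin-embedded. Sections of 5 μm, H&E stained; heart, liver, spleen, lung, kidney and femur examined by a pathologist blind to treatment.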

Data set [8] can be described thus: Acute toxicity in iv dosed Kunming mouse measured less than 4 hrs post dose. The format is organism-based. Particulars: in vivo. An outline of the steps:
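Kunming mice (22.0−28.0 g), half male and half female, 10 groups of n = 10. Single iv dose on day 1 across five levels per compound (prodrug 29.98–50.00 μmol/kg; arenobufagin 4.50–8.00 μmol/kg). Watched continuously for 8 h for abnormal behaviour and deaths, then intermittently for 2 weeks, and sacrificed day 14. LD50 by Bliss method.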

Data set [9] concerns Mus musculus. Kind of data set: Nephrotoxicity in BALB/C nude mouse xenografted with human MDA-MB-231 cells at 12 umol/kg, iv administered starting on day 5 measured after day 22 by hematoxylin-eosin staining-based assay. It counts as toxicity, organism-based. Particulars: in vivo. A digest of the protocol: as §3
Data set [10] concerns MDA-MB-231. Nature of the data set: Antitumor activity against human MDA-MB-231 cells xenografted in BALB/C nude mouse assessed as tumor weight at 12 umol/kg, iv administered starting on day 5 measured after day 22 (reference value: 0.67 +/- 0.14 g). The format is functional. A digest of the protocol: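 Female BALB/C mice inoculated subcutaneously in the back with 1 × 10^7 MDA-MB-231 cells in Matrigel–PBS (1:1). From day 5, daily iv dosing in 5% Solutol-HS15 vehicle, with a vehicle control group. Tumours measured by caliper every 2 days (v = 0.5 × a × b²); tumour weight as mean ± SEM, n = 6, one-way ANOVA with Tukey's test.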

Data set [11] can be described thus: Cytotoxicity in BMSC (unknown origin) assessed as cell viability at 1000 nmol/L after 72 hrs by MTT assay. The following applies: unidentified, 1 µM. It counts as cell-based.
The subject of data set [12] is Mus musculus. Nature of the data set: Cardiotoxicity in BALB/C nude mouse xenografted with human MDA-MB-231 cells assessed as change in interventricular septal systole dimension at 12 umol/kg, iv administered starting on day 5 measured after day 22 by echocardiography. It counts as toxicity, organism-based. The following applies: in vivo. An outline of the steps: as §2

Data set [13] relates to Mus musculus. Nature of the data set: Hepatotoxicity in BALB/C nude mouse xenografted with human MDA-MB-231 cells at 12 umol/kg, iv administered starting on day 5 measured after day 22 by hematoxylin-eosin staining-based assay. It counts as toxicity, organism-based. Particulars: in vivo. A digest of the protocol: as §3

By IC50 is commonly meant the midpoint of a concentration-inhibition curve. A higher IC50 goes with weaker potency. In general, LD50 refers to the dose expected to kill half of the subjects tested. Higher therefore signals a less toxic substance. For the molecule `C[C@]12CC[C@H](OC(=O)[C@H](Cc3c[nH]c4ccccc34)NC(=O)[C@@H]3CCCN3C(=O)CNC(=O)OCc3ccccc3)C[C@H]1CC[C@@H]1[C@@H]2[C@H](O)C(=O)[C@]2(C)[C@@H](c3ccc(=O)oc3)CC[C@]12O`, the IC50 turned out to be 11.7 nM in the data set on MDA-MB-231 [1] and 24 nM in the data set on MDA-MB-231 [5]. Moreover, the CL on Prolyl endopeptidase FAP is 65890 µL/min/mg. Further, the Activity result in the data set with Mus musculus [2] was “Non-Toxic”; in the data set on Mus musculus [3] it was “Non-Toxic”; in the data set with Mus musculus [7], “Non-Toxic”; with Mus musculus [9], “Non-Toxic”; in the data set with MDA-MB-231 [10] it was 0.43 g; in data set [11], “Non-Toxic”. Further, the Activity result with Mus musculus [12] and with Mus musculus [13] was “Non-Toxic” each time. Besides, the selectivity ratio in [4] stood at 6.5. Besides, the Drug metabolism in data set [6] amounted to 19.82 µmol/L. Moreover, in [8], the LD50 at 4 h came out at 44 µmol/kg.
